Test results: ChEMBL document CHEMBL1142683, “Multivariate design, synthesis, and biological evaluation of peptide inhibitors of FimC/FimH protein-protein interactions in uropathogenic Escherichia coli” (J Med Chem, 2005)

Legend:
Escherichia coli [1] = test: Inhibition of FimC/FimH pilus assembly complex formation in Escherichia coli at 50 uM
How it was run: (§1)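 Competitive ELISA: FimC chaperone coated overnight at 4 °C in PBS pH 7.4, blocked with 3% BSA-PBS 1 h RT. Peptide in DMSO (0.5, 2.5 or 10 nmol; 10, 50, 200 µM) plus FimH (1 pmol, in 3 M urea/MES pH 6.8) 45 min RT. Bound FimH detected with mouse anti-FimH, then alkaline phosphatase anti-mouse IgG, p-nitrophenyl phosphate 1 h dark; A405. DMSO positive control. % inhibition, mean of four replicates.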

Escherichia coli [2] = test: Inhibition of FimC/FimH pilus assembly complex formation in Escherichia coli at 200 uM; how it was run: as §1
Escherichia coli [3] = test: Inhibition of FimC/FimH pilus assembly complex formation in Escherichia coli at 10 uM; how it was run: as §1

H-ADFFFHSIS-OH
inhibition (Escherichia coli [1]): 16%
inhibition (Escherichia coli [2]): 26%
inhibition (Escherichia coli [3]): 2%

H-AFSKSDFIS-OH
inhibition (Escherichia coli [1]): -9%
inhibition (Escherichia coli [2]): -6%
inhibition (Escherichia coli [3]): -5%

H-AGGTGTFIS-OH
inhibition (Escherichia coli [1]): -1%
inhibition (Escherichia coli [2]): -2%
inhibition (Escherichia coli [3]): -3%

H-AKGDLLLIS-OH
inhibition (Escherichia coli [1]): 13%
inhibition (Escherichia coli [2]): 14%
inhibition (Escherichia coli [3]): 3%

H-ATSFGHWIS-OH
inhibition (Escherichia coli [1]): 9%
inhibition (Escherichia coli [2]): 0%
inhibition (Escherichia coli [3]): 12%

H-AVLASAWIS-OH
inhibition (Escherichia coli [1]): 8%
inhibition (Escherichia coli [2]): 18%
inhibition (Escherichia coli [3]): 0%

H-DSTITIRGY-OH
inhibition (Escherichia coli [1]): 14%
inhibition (Escherichia coli [2]): 28%
inhibition (Escherichia coli [3]): -1%

H-GGTVHFKGG-OH
inhibition (Escherichia coli [1]): 1%
inhibition (Escherichia coli [2]): 3%
inhibition (Escherichia coli [3]): -3%

H-KDLASTLIS-OH
inhibition (Escherichia coli [1]): 11%
inhibition (Escherichia coli [2]): 3%
inhibition (Escherichia coli [3]): 16%

H-KFGDLASIS-OH
inhibition (Escherichia coli [1]): 1%
inhibition (Escherichia coli [2]): 7%
inhibition (Escherichia coli [3]): 4%

H-KGFQLDLIS-OH
inhibition (Escherichia coli [1]): 9%
inhibition (Escherichia coli [2]): 8%
inhibition (Escherichia coli [3]): -7%

H-KKLKLHFIS-OH
inhibition (Escherichia coli [1]): 22%
inhibition (Escherichia coli [2]): 39%
inhibition (Escherichia coli [3]): 8%

H-KVSFGLFIS-OH
inhibition (Escherichia coli [1]): 17%
inhibition (Escherichia coli [2]): 29%
inhibition (Escherichia coli [3]): 20%

H-LDSTLAFIS-OH
inhibition (Escherichia coli [1]): 25%
inhibition (Escherichia coli [2]): 37%
inhibition (Escherichia coli [3]): 10%

H-LGSAFLFIS-OH
inhibition (Escherichia coli [1]): 29%
inhibition (Escherichia coli [2]): 40%
inhibition (Escherichia coli [3]): 19%

H-LTFDGTWIS-OH
inhibition (Escherichia coli [1]): 7%
inhibition (Escherichia coli [2]): 10%
inhibition (Escherichia coli [3]): 0%

H-LVGKSHLIS-OH
inhibition (Escherichia coli [1]): 0%
inhibition (Escherichia coli [2]): 5%
inhibition (Escherichia coli [3]): 1%

H-NDLKGLFIS-OH
inhibition (Escherichia coli [1]): 12%
inhibition (Escherichia coli [2]): 14%
inhibition (Escherichia coli [3]): 10%

H-NFFAGHFIS-OH
inhibition (Escherichia coli [1]): 0%
inhibition (Escherichia coli [2]): 1%
inhibition (Escherichia coli [3]): -1%

H-NGFKFTWIS-OH
inhibition (Escherichia coli [1]): -3%
inhibition (Escherichia coli [2]): 2%
inhibition (Escherichia coli [3]): 2%

H-NGLQGASIS-OH
inhibition (Escherichia coli [1]): 19%
inhibition (Escherichia coli [2]): 24%
inhibition (Escherichia coli [3]): 10%

H-NGSDSHFIS-OH
inhibition (Escherichia coli [1]): 19%
inhibition (Escherichia coli [2]): 12%
inhibition (Escherichia coli [3]): 3%

H-NKGTSDWIS-OH
inhibition (Escherichia coli [1]): 8%
inhibition (Escherichia coli [2]): 10%
inhibition (Escherichia coli [3]): 3%

H-NTGALDSIS-OH
inhibition (Escherichia coli [1]): 11%
inhibition (Escherichia coli [2]): 15%
inhibition (Escherichia coli [3]): 2%

H-NTGQFAFIS-OH
inhibition (Escherichia coli [1]): 7%
inhibition (Escherichia coli [2]): 4%
inhibition (Escherichia coli [3]): 17%

H-NTLQLAIIS-OH
inhibition (Escherichia coli [1]): 23%
inhibition (Escherichia coli [2]): 40%
inhibition (Escherichia coli [3]): 7%

H-NTLQLALIS-OH
inhibition (Escherichia coli [1]): 32%
inhibition (Escherichia coli [2]): 50%
inhibition (Escherichia coli [3]): 18%

H-NVSTLHLIS-OH
inhibition (Escherichia coli [1]): 30%
inhibition (Escherichia coli [2]): 44%
inhibition (Escherichia coli [3]): 18%

H-TDGQLLWIS-OH
inhibition (Escherichia coli [1]): 1%
inhibition (Escherichia coli [2]): 4%
inhibition (Escherichia coli [3]): -8%

H-TGGAGALIS-OH
inhibition (Escherichia coli [1]): 17%
inhibition (Escherichia coli [2]): 3%

H-TTFTSLSIS-OH
inhibition (Escherichia coli [1]): 35%
inhibition (Escherichia coli [2]): 48%
inhibition (Escherichia coli [3]): 19%

H-TVLDFDFIS-OH
inhibition (Escherichia coli [1]): 6%
inhibition (Escherichia coli [2]): 5%
inhibition (Escherichia coli [3]): 3%
